Results on 18 compounds are retold here after PMC4802972 (Biochimica et biophysica acta, 2014).

Data set [1] concerns S. aureus BstA. Format: biochemical, Staphylococcus aureus. Conditions: for reduction of enzymatic rate compared to untreated +BstA reaction / reaction rate of +BstA reaction after treatment: 1 mM phenanthroline, 220 nM BstA; for reaction rate of +BstA reaction after treatment: 50 μM BSH, 23°C.
Data set [2] relates to S. aureus BstA. In words: Direct BstA reactions. Format: biochemical, Staphylococcus aureus. Conditions: for BstA dependence of reaction with BSH: with and without BstA. The method, boiled down: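 Purified His6-tag-cleaved S. aureus BstA, expressed in E. coli C41 (DE3). Cerulenin and BSH, 500 μM each, reacted with and without 220 nM BstA. Samples diluted 5-fold into 10 mM methanesulfonic acid, concentrated, then run on C18 reverse-phase HPLC at 0.4 mL/min with a 0–70% B gradient over 40 min (A 0.05% TFA-water, B 60% acetonitrile-water). Detection at 220 nm.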

Data set [3] has as its target T1, BstA (Staphylococcus aureus, UniProt A0A0H2XDW9). As to the kind of experiment: Saturation kinetics of BstA. It counts as biochemical. As to conditions: for kcat: pH 7.0, BSH and mBCl at 37°C with 220 nM BstA, CDNB at 23°C with 2.8 μM BstA.
The test system of the next data set is S. aureus FosB. As to conditions: read-out: Km of FosB for BSH; cited from earlier work.
The conditions of data set [4]: cited from earlier work.
Data set [5] can be described thus: Direct non-enzymatic reaction with BSH.
For data set [6], the target named is T1, BstA. As to the kind of experiment: Inhibition constants of carboxamido-1,3,4-oxadiazole kinase inhibitors. It counts as biochemical.
A further data set relates to S. aureus MW2. Conditions: cited from earlier work.
[7] abbreviates: + 220 nM BstA, 50 μM thiol, 50 μM mBCl, pH 7.0.
Setting [8] is: − BstA, 50 μM thiol, 50 μM mBCl, pH 7.0.

Read-outs that look alike come from different tables or passages of the source. Some results are limits rather than exact numbers.

Turning to `c1cnc2c(c1)ccc1ncccc12` [1,7-phenanthroline], the “reduction of enzymatic rate compared to untreated +BstA reaction” value in the data set on S. aureus BstA [1] worked out at 27%. Also, the “reaction rate of +BstA reaction after treatment” value in the data set with S. aureus BstA [1] (50 μM mBCl) was determined as 105 nmol/min/mg.

For the compound `c1cnc2c(c1)ccc1cccnc12` [1,10-phenanthroline], in the data set with S. aureus BstA [1], the “reduction of enzymatic rate compared to untreated +BstA reaction” value is given as above 99%. Moreover, in the data set on S. aureus BstA [1] (50 μM mBCl), the “reaction rate of +BstA reaction after treatment” value was determined as 12.5 ± 0.7 nmol/min/mg.

For the compound `CCCCCC(O)/C=C/C=O` (centres unmarked) [4-hydroxynonenal], the “BstA dependence of reaction with BSH” value in the data set on S. aureus BstA [2] was “BstA-independent”.

As for `N[C@@H](CS)C(=O)N[C@H]1[C@@H](O[C@@H](CC(=O)O)C(=O)O)O[C@H](CO)[C@@H](O)[C@@H]1O` [BSH, bacillithiol], the “Specific Activity + BstA” value with S. aureus BstA [1] (setting [7]) was determined as 152 ± 8 nmol/min/mg. The “Specific Activity − BstA” value in the data set on S. aureus BstA [1] (setting [8]) was 8.4 ± 0.3 nmol/min/mg. For the same compound, on BstA [3] (BstA vs FosB), the “Km of BstA for BSH lower than that of S. aureus FosB” value came to 260 fold. For the same compound, the turnover number (kcat) at BstA [3] came to 0.21 ± 0.01 s⁻¹. The Km with S. aureus FosB was 4.2 ± 0.7 mM. For the same compound, the “thiol pKa” value in data set [4] is given as 7.46.

As for `O=[N+]([O-])c1ccc(Cl)c([N+](=O)[O-])c1` [CDNB, 1-chloro-2,4-dinitrobenzene], on BstA [3] (CDNB vs mBCl), the “catalytic efficiency below that of mBCl” value is 8 fold. For the same compound, the turnover number (kcat) on BstA [3] came to 0.22 ± 0.02 s⁻¹.

`CC(C)(COP(=O)(O)OP(=O)(O)OC[C@H]1O[C@@H](n2cnc3c(N)ncnc32)[C@H](O)[C@@H]1OP(=O)(O)O)[C@@H](O)C(=O)NCCC(=O)NCCS` [Coenzyme A, coenzyme A]: in the data set on S. aureus BstA [1] (setting [7]), the “Specific Activity + BstA” value worked out at 1.4 ± 0.1 nmol/min/mg. In addition, the “Specific Activity − BstA” value in the data set on S. aureus BstA [1] (setting [8]) amounted to 1.2 ± 0.1 nmol/min/mg. The “thiol pKa” value in data set [4] is 9.6.

In the case of `N[C@@H](CS)C(=O)O` [Cysteine, cysteine], the “Specific Activity + BstA” value with S. aureus BstA [1] (setting [7]) turned out to be 8.3 ± 0.5 nmol/min/mg. Moreover, in the data set on S. aureus BstA [1] (setting [8]), the “Specific Activity − BstA” value came to 6.7 ± 0.3 nmol/min/mg.

For the compound `O=C(O)CN(CCN(CC(=O)O)CC(=O)O)CC(=O)O` [EDTA, ethylenediaminetetraacetic acid], in the data set with S. aureus BstA [1], the “effect on BstA activity” value was “abolished activity”.

Take `N[C@@H](CCC(=O)N[C@@H](CS)C(=O)NCC(=O)O)C(=O)O` [Glutathione, glutathione]: in the data set on S. aureus BstA [1] (pH 7), the “Specific Activity + BstA” value turned out to be 3.9 ± 0.1 nmol/min/mg and the “Specific Activity − BstA” value was 4.4 ± 0.4 nmol/min/mg.

As to `CC(=O)N[C@@H](CS)C(=O)N[C@H]1[C@@H](OC2[C@H](O)[C@H](O)C(O)[C@H](O)[C@H]2O)O[C@H](CO)[C@@H](O)[C@@H]1O` (some centres unmarked) [Mycothiol, mycothiol], in the data set with S. aureus BstA [1] (setting [7]), the “Specific Activity + BstA” value worked out at 3.3 ± 0.1 nmol/min/mg. Further, in the data set on S. aureus BstA [1] (setting [8]), the “Specific Activity − BstA” value was 3.0 ± 0.1 nmol/min/mg.

Take `C/C=C/C/C=C/CCC(=O)[C@H]1O[C@H]1C(N)=O` [cerulenin]: in the data set with S. aureus BstA [2] (500 μM cerulenin, 500 μM BSH, 220 nM BstA), the “adduct formation rate with BSH, +BstA” value was found to be 300 nmol/min/mg. Besides, the “BstA catalyzed reaction rate” value in the data set with S. aureus BstA [2] (cerulenin with BSH, net enzymatic rate) was determined as 130 nmol/min/mg. Moreover, the “BstA dependence of reaction with BSH” value with S. aureus BstA [2] is reported as “weak substrate”. In data set [5] (500 μM cerulenin, 500 μM BSH, −BstA), the “non-enzymatic rate of adduct formation with BSH” value was 170 nmol/min/mg.

The compound `O=C(Nc1nnc(-c2ccc(F)cc2)o1)c1ccc(Br)s1` [compound 3, 5-bromo-N-[5-(4-fluorophenyl)-1,3,4-oxadiazol-2-yl]thiophene-2-carboxamide] showed a Ki at BstA [6] of around 3 µM. Moreover, on BstA [6] (5 μM inhibitor), the “inhibition of BstA in concentration dependent inhibitor studies” value is reported as “effective inhibitor”.

As to `C=C(CC)C(=O)c1ccc(OCC(=O)O)c(Cl)c1Cl` [etacrynic acid], in the data set on S. aureus BstA [2], the “BstA dependence of reaction with BSH” value is reported as “BstA-independent”.

Take `OO` [hydrogen peroxide]: in the data set with S. aureus MW2, the “increase of bstA expression” value is listed as 3 fold, the “upregulation of brxB ortholog” value is listed as 6 fold and the “upregulation of glxA ortholog” value is 2 fold.

Turning to `OCl` [hypochlorous acid], in the data set with S. aureus MW2, the “increase of bstA expression” value is on record as 2 fold, the “upregulation of brxB ortholog” value is recorded as 2 fold and the “upregulation of glxA ortholog” value is 3 fold.

Take `Cc1c(C)n2c(CCl)c(C)c(=O)n2c1=O` [mBCl, monochlorobimane]: the “Km below the Km of CDNB” value on BstA [3] (mBCl vs CDNB) is “over 10 fold”. The kcat at BstA [3] amounted to 0.30 ± 0.02 s⁻¹.

For the compound `CO[C@H]1/C=C/O[C@@]2(C)Oc3c(C)c(O)c4c(c3C2=O)C(=O)C=C(NC(=O)/C(C)=C\C=C\[C@H](C)[C@H](O)[C@@H](C)[C@@H](O)[C@@H](C)[C@H](OC(C)=O)[C@@H]1C)C4=O` [rifamycin S], the “BstA dependence of reaction with BSH” value in the data set on S. aureus BstA [2] is given as “BstA-independent”. In addition, the “rate of direct reaction with BSH” value in data set [5] (50 μM each, pH 7.0 and pH 6.0, BstA-independent) is above 35 µM/min.

Take `C[S+]([O-])CCCCN=C=S` (centres unmarked) [sulforaphane]: the “BstA dependence of reaction with BSH” value in the data set on S. aureus BstA [2] is recorded as “BstA-independent”.

One may read the kcat as the maximal rate divided by the concentration of active sites. By Km is commonly meant the substrate concentration at which the rate is half of its maximum. As usually defined, the Ki is the dissociation constant of the complex between target and ligand, obtained from inhibition or displacement. Higher therefore signals weaker binding.
